Measurements reported in ChEMBL document CHEMBL1133793, “Polyamines with N-(3-phenylpropyl) substituents are effective competitive inhibitors of trypanothione reductase and trypanocidal agents” (Bioorg Med Chem Lett, 2001).

Columns and labels:
Trypanosoma brucei [1] = assay: Tested in vitro for trypanocidal activity against KETRI 269 an uncloned clinical isolate of Trypanosoma brucei. rhodesiense; type: functional, organism-based
Procedure, shortened: (§1)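 Bloodstream-form trypanosomes were grown in vitro in culture medium containing fetal bovine serum, which the paper notes contains polyamine oxidase. IC50 values in µM.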

Trypanosoma brucei [2] = assay: Tested in vitro for trypanocidal activity against KETRI 243 an uncloned clinical isolate of Trypanosoma brucei. rhodesiense; type: functional, organism-based; procedure, shortened: as §1
Trypanosoma brucei [3] = assay: Tested in vitro for trypanocidal activity against KETRI 243-As-10-3 a pentamidine and melarsoprol resistant clone of Trypanosoma brucei. rhodesiense KETRI 243; type: functional, organism-based; procedure, shortened: as §1
Trypanosoma brucei [4] = assay: Tested in vitro for trypanocidal activity against a drug sensitive strain of Trypanosoma brucei Lab 110 EATRO; type: functional, organism-based; procedure, shortened: as §1
Trypanothione reductase = Trypanothione reductase (Trypanosoma cruzi, UniProt P28593); assay: Tested for binding affinity against trypanothione reductase from Trypanosoma cruzi
Sequence of Trypanothione reductase (P28593 whole entry): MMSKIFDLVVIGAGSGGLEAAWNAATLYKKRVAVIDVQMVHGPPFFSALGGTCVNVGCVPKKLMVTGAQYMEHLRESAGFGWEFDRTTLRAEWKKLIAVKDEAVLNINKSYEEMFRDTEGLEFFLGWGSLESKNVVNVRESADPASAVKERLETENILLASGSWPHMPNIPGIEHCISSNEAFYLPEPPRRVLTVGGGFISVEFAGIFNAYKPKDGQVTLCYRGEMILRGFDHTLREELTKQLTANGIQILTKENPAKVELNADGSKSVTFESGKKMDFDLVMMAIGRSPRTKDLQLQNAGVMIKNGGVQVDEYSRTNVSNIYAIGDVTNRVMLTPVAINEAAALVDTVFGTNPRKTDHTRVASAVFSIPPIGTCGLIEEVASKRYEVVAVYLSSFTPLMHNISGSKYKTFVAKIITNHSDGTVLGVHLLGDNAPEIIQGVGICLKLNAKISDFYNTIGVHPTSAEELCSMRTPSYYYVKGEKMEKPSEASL
Procedure, shortened: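 Recombinant T. cruzi TR purified from glutathione reductase-deficient E. coli SG5 strain. Activity read as NADPH oxidation at 340 nm, 23 °C, in HEPES 100 mM pH 7.25 with EDTA 1 mM, NADPH 0.18 mM and TR 2.2 µg/mL. Velocities taken at five trypanothione levels (15-75 µM) and five inhibitor levels. Km(obs) fitted by Michaelis–Menten; Ki from weighted regression of Km(obs) against [I].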

Structure (SMILES)	IC50 (Trypanosoma brucei [1])	IC50 (Trypanosoma brucei [2])	IC50 (Trypanosoma brucei [3])	IC50 (Trypanosoma brucei [4])	Ki (Trypanothione reductase)
c1ccc(CCCNCCCN(CCCCN(CCCNCCCc2ccccc2)CCCc2ccccc2)CCCc2ccccc2)cc1	160 nM	140 nM	150 nM	120 nM	614 nM
NCCCCN(CCCNCCCc1ccccc1)CCCc1ccccc1.NCCCN(CCCCNCCCc1ccccc1)CCCc1ccccc1	380 nM	530 nM	570 nM	310 nM	4670 nM
c1ccc(CCCNCCCN(CCCCN(CCCc2ccccc2)CCCN(CCCc2ccccc2)CCCc2ccccc2)CCCc2ccccc2)cc1	2200 nM	3350 nM	5500 nM	3050 nM	151 nM
NCCCCN(CCCN)CCCc1ccccc1					14100 nM
NCCCN(CCCCN(CCCN)CCCc1ccccc1)CCCc1ccccc1	580 nM	790 nM	660 nM	660 nM	
c1ccc(CCCNCCCCN(CCCNCCCc2ccccc2)CCCc2ccccc2)cc1	540 nM	360 nM	460 nM	220 nM	3500 nM
NCCCNCCCCNCCCNCCCc1ccccc1					37600 nM
c1ccc(CCCNCCCNCCCCNCCCN(CCCc2ccccc2)CCCc2ccccc2)cc1	270 nM	160 nM	530 nM	400 nM	3620 nM
c1ccc(CCCNCCCNCCCCNCCCNCCCc2ccccc2)cc1	1800 nM	1500 nM	2200 nM	810 nM	12300 nM
c1ccc(CCCN(CCCCN(CCCc2ccccc2)CCCN(CCCc2ccccc2)CCCc2ccccc2)CCCN(CCCc2ccccc2)CCCc2ccccc2)cc1	30500 nM	35000 nM	24000 nM	22000 nM	10300 nM
NCCCN(CCCCN(CCCNCCCc1ccccc1)CCCc1ccccc1)CCCc1ccccc1	160 nM	160 nM	160 nM	270 nM	1380 nM
